Test results from ChEMBL document CHEMBL1781959, “Synthesis and in vitro antitumor activity of substituted quinazoline and quinoxaline derivatives: search for anticancer agent” (Eur J Med Chem, 2011).

Experiments:
K562 = assay: Cytotoxicity against human K562 cells after 48 hrs by SRB assay; format: cell-based; conditions: k562, 48 h
Method in brief: (§1)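 NCI-60 five-dose screen in RPMI 1640 with 5% FBS and 2 mM L-glutamine; 5000–40,000 cells/well, 24 h pre-incubation. DMSO stocks diluted to 0.01, 0.1, 1, 10 and 100 μM final; 48 h at 37 °C, 5% CO2. Fixed with TCA (10% final adherent, 16% suspension), stained with 0.4% SRB, A515. GI50, TGI and LC50 taken from time-zero, control and test absorbances.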

OVCAR-3 = assay: Cytotoxicity against human OVCAR3 cells after 48 hrs by SRB assay; format: cell-based; conditions: ovcar-3, 48 h; method in brief: as §1
SNB-19 = assay: Growth inhibition of human SNB19 cells after 48 hrs by SRB assay; format: functional; conditions: SNB-19, 48 h
Method in brief: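 NCI-60 panel cells grown in RPMI 1640 with 5% FBS and 2 mM L-glutamine, then seeded at 5000–40,000 cells/well by doubling time and preincubated for 24 h. Compound in DMSO was tested either at 10^-5 M alone or at 0.01–100 μM in five doses, for 48 h at 37 °C. Cells were fixed with cold TCA (10% final), stained with SRB, and read at 515 nm. GI50 was taken from % growth relative to time-zero and control wells.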

UO-31 = assay: Cytotoxicity against human UO31 cells after 48 hrs by SRB assay; format: cell-based; conditions: uo-31, 48 h
Method in brief: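 NCI-60 five-dose screen. Cells grown in RPMI 1640 with 5% FBS and 2 mM L-glutamine and pre-incubated 24 h; a time-zero plate is TCA-fixed. Drug added at 0.01, 0.1, 1, 10 and 100 µM (DMSO stock) for 48 h at 37 °C, 5% CO2. Fixed with cold TCA (10% final for adherent, 16% for suspension cells), stained with 0.4% SRB, A515. GI50, TGI and LC50 taken from dose-response curves.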

## O=c1c2ccccc2nc(-c2ccco2)n1/N=C/c1ccccc1Cl
K562
  LC50: > 100 µM
OVCAR-3
  LC50: > 100 µM
SNB-19
  GI50: 6.34 µM
  TGI: 12.8 µM
UO-31
  LC50: > 100 µM
